Columns and labels:
[1] = target: T1, Nitric oxide synthase 3 (Homo sapiens, UniProt P29474); test: Inhibition of human endothelial NOS activity
T1 sequence (P29474 whole entry): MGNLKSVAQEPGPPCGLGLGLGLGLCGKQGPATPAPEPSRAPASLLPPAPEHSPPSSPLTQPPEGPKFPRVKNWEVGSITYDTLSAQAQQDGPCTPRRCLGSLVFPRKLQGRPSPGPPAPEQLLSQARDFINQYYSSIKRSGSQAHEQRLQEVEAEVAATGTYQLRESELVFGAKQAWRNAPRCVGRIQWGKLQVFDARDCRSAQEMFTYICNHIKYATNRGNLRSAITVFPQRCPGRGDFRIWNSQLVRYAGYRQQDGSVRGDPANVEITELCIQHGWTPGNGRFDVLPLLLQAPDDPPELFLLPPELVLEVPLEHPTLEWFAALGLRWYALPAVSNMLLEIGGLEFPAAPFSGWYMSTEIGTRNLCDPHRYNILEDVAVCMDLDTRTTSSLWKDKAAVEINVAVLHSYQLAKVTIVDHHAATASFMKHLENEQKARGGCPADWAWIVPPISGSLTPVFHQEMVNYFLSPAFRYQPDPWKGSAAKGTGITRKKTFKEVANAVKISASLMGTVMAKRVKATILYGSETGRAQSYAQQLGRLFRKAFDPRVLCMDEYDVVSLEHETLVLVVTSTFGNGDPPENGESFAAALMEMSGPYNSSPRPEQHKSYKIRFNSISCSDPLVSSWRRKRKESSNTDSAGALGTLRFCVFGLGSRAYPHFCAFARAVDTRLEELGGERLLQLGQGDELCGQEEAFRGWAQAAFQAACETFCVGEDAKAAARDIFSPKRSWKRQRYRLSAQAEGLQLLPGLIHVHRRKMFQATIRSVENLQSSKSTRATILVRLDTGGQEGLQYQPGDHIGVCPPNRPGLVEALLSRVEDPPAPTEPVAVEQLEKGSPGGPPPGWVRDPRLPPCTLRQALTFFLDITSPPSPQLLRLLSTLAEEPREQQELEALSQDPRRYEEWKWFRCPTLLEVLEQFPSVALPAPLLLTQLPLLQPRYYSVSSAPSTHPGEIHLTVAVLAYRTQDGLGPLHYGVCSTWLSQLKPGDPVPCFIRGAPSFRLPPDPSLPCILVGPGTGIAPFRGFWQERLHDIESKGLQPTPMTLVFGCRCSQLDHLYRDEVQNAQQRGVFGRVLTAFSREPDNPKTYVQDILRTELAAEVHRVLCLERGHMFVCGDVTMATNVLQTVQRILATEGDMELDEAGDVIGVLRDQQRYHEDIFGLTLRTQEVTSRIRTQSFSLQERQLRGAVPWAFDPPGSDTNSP
How it was run: (§1)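 Human NOS isoform activity read out as conversion of [³H]L-arginine to [³H]L-citrulline. Percent inhibition was measured at 8–12 inhibitor concentrations to derive IC₅₀.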

[2] = organism: Homo sapiens; test: Selectivity for human nNOS over human eNOS
How it was run: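 Ratio of human eNOS IC₅₀ to human nNOS IC₅₀. Each IC₅₀ comes from radiolabelled arginine-to-citrulline conversion, with percent inhibition at 8–12 concentrations.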

[3] = target: Nitric oxide synthase, inducible (Homo sapiens, UniProt P35228); test: Inhibition of human inducible NOS activity; how it was run: as §1
[4] = target: Nitric oxide synthase 1 (Homo sapiens, UniProt P29475); test: Inhibition of human neuronal NOS activity
Sequence of Nitric oxide synthase 1 (Homo sapiens, UniProt P29475) (P29475 whole entry): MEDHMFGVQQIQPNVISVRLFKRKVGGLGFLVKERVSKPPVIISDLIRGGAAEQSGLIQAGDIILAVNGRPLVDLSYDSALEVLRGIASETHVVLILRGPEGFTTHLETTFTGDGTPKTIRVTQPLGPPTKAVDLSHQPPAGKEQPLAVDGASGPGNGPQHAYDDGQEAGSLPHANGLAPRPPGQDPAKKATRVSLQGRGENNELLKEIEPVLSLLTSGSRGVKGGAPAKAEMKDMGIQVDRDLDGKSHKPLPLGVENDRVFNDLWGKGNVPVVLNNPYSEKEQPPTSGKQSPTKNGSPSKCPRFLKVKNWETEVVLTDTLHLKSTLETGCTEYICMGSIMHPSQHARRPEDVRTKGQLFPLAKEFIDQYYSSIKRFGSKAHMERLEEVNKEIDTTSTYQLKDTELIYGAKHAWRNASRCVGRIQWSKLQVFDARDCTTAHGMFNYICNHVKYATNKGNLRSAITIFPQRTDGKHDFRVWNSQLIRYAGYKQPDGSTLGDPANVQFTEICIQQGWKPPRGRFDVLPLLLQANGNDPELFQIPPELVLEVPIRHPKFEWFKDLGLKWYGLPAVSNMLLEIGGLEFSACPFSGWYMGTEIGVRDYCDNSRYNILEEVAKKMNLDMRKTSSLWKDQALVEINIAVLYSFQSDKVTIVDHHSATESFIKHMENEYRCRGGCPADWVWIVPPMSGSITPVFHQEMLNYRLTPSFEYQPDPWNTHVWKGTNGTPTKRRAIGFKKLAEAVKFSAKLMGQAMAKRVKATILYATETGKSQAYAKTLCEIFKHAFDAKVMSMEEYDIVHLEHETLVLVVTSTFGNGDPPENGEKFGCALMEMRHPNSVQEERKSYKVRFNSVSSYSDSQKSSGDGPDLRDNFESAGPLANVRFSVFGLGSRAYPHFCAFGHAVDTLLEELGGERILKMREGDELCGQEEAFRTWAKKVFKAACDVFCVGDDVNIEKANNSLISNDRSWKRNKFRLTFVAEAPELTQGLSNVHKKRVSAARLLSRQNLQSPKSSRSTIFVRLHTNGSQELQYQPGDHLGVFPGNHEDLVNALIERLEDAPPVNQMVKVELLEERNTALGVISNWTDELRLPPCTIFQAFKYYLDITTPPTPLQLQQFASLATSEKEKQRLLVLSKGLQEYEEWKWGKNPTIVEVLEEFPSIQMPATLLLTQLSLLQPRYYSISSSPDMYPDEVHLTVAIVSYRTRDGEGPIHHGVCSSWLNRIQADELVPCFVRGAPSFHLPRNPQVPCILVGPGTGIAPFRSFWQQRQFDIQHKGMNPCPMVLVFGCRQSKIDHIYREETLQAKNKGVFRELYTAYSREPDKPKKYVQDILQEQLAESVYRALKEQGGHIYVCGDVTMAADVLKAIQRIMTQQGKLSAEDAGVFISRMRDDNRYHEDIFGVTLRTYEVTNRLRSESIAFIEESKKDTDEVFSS

[5] = target: Nitric oxide synthase 1 (Rattus norvegicus, UniProt P29476); test: Inhibition of rat neuronal NOS activity
Sequence of Nitric oxide synthase 1 (Rattus norvegicus, UniProt P29476) (P29476 whole entry): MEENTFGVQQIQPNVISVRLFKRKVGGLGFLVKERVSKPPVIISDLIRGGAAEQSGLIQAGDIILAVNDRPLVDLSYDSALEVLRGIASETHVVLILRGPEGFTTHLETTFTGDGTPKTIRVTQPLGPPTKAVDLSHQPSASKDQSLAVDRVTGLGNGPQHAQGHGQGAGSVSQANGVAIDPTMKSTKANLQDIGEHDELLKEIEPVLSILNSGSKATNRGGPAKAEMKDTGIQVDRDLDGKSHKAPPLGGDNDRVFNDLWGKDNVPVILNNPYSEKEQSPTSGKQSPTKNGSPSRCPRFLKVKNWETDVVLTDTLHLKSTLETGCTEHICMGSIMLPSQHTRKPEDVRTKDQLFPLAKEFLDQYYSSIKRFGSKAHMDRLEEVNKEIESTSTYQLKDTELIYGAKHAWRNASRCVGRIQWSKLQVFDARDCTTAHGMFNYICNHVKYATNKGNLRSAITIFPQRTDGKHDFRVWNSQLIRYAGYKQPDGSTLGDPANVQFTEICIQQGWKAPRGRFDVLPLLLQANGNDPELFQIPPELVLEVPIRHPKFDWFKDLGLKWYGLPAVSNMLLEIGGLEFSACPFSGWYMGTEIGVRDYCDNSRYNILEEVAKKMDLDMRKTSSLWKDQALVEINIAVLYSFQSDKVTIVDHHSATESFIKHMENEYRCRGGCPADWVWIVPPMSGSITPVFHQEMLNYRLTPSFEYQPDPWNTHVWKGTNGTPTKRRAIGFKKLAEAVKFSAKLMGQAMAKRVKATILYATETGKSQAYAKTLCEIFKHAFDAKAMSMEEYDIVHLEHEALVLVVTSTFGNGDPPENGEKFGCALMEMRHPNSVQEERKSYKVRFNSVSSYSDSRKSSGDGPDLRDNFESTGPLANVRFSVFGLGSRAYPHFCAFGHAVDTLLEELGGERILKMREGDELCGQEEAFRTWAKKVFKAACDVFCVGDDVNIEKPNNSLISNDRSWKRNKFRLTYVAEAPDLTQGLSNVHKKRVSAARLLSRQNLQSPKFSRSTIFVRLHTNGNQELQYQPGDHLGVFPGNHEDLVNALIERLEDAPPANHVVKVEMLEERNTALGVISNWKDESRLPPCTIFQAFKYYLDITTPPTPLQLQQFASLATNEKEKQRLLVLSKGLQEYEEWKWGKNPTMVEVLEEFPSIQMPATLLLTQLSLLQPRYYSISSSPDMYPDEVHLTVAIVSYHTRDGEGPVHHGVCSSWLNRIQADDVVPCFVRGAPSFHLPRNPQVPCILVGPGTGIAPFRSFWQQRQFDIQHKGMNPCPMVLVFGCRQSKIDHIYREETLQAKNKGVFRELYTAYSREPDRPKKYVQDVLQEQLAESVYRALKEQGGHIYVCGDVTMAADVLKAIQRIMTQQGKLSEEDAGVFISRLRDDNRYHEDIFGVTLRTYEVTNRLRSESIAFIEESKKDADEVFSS

[6] = target: T2, Nitric oxide synthase 3 (Rattus norvegicus, UniProt Q62600); test: Inhibition of rat endothelial NOS activity
T2 sequence (Q62600 whole entry): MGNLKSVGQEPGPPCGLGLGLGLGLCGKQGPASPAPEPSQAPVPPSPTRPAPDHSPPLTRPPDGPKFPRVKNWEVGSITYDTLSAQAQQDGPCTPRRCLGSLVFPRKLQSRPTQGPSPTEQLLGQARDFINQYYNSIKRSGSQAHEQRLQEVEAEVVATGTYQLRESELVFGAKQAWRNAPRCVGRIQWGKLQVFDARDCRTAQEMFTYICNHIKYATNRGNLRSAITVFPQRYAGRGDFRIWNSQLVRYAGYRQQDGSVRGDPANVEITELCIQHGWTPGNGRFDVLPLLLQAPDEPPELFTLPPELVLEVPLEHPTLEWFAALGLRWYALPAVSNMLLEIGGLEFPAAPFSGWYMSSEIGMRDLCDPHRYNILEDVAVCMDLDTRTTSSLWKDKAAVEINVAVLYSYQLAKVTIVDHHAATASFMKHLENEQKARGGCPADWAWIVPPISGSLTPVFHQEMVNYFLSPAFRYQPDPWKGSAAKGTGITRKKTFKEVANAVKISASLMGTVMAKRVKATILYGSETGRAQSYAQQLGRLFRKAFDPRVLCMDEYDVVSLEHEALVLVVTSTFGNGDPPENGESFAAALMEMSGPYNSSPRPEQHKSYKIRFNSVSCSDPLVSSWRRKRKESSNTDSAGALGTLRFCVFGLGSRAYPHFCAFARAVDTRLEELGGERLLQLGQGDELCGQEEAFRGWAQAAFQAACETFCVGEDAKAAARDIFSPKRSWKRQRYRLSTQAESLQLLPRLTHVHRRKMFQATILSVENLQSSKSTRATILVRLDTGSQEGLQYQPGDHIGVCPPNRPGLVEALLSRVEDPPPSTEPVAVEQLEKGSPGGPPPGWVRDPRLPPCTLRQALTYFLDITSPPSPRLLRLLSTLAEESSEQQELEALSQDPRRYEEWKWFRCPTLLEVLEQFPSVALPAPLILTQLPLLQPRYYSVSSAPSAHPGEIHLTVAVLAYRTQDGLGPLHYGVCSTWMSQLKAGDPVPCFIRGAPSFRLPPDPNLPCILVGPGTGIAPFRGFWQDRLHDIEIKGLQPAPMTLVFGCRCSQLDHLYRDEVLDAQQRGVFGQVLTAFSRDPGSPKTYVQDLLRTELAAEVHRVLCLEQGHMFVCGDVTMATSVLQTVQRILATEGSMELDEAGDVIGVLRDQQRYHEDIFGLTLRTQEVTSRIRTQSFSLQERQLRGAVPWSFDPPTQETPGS
How it was run: (§2)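 Rat NOS isoform activity read out as conversion of radiolabelled L-arginine to L-citrulline. Percent inhibition was measured in duplicate at 8–12 concentrations to give IC₅₀.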

[7] = target: Nitric oxide synthase, inducible (Rattus norvegicus, UniProt Q06518); test: Inhibition of rat inducible NOS activity; how it was run: as §2
Sequence of Nitric oxide synthase, inducible (Rattus norvegicus, UniProt Q06518) (Q06518 whole entry): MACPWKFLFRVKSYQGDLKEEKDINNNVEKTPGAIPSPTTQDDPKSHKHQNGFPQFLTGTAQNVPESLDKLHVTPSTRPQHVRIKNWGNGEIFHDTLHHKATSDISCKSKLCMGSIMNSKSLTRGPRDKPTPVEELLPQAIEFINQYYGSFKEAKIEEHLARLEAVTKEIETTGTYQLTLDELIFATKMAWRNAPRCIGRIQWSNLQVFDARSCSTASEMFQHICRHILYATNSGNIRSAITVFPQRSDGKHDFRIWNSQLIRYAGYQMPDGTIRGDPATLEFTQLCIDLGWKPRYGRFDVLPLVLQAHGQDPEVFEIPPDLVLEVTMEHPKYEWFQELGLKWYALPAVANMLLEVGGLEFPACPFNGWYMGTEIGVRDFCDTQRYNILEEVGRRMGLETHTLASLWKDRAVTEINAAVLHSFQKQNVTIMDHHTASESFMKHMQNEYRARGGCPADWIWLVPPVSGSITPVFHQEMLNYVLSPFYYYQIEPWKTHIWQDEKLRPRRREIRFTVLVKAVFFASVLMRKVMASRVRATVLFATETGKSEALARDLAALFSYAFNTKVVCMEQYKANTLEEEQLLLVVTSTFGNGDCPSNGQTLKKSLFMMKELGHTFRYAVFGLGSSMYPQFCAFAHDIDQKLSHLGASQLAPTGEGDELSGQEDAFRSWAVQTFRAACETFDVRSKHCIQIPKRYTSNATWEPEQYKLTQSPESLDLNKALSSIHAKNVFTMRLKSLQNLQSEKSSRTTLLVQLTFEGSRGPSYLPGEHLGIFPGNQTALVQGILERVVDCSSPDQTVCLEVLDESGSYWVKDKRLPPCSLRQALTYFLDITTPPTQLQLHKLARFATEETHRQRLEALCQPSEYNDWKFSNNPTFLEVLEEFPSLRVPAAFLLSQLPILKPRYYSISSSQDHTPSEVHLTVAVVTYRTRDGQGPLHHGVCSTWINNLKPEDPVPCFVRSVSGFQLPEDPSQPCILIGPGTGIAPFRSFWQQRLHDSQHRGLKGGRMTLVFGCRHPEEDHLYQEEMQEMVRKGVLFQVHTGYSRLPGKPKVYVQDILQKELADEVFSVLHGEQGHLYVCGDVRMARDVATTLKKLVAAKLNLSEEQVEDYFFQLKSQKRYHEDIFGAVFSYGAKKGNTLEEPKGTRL

SMILES	IC50 [1]	Ratio IC50 [2]	IC50 [3]	IC50 [4]	IC50 [5]	IC50 [6]	IC50 [7]
N=C(Nc1ccc2nc(NCCc3ccc(Br)cc3)sc2c1)c1cccs1	2.1 µM	0.5	75 µM	4.4 µM	4.7 µM	5.2 µM	–
N=C(Nc1ccc2sc(NCCc3ccccn3)nc2c1)c1cccs1	6 µM	5	139 µM	1.1 µM	–	–	–
N=C(Nc1ccc2nc(NC3CCN(Cc4ccc(F)cc4)CC3)sc2c1)c1cccs1	8 µM	40	14 µM	0.2 µM	–	–	–
N=C(Nc1ccc2nc(NC3CCOCC3)sc2c1)c1cccs1	16 µM	8	64 µM	2 µM	–	–	–
COC(=O)c1ccc(CN2CCC(Nc3nc4ccc(N=C(N)c5cccs5)cc4s3)CC2)cc1	5.2 µM	–	> 100 µM	0.3 µM	–	–	–
COc1cccc(CN2CCC(Nc3nc4ccc(NC(=N)c5cccs5)cc4s3)CC2)c1	–	27	–	–	–	–	–
CCSC(N)=Nc1ccc2sc(N)nc2c1	12 µM	–	97 µM	4.6 µM	–	–	–
COc1ccc(CN2CCC(Nc3nc4ccc(N=C(N)c5cccs5)cc4s3)CC2)cc1	5.7 µM	–	9 µM	0.2 µM	–	–	–
N=C(Nc1ccc2nc(NC3CCN(Cc4ccc(C(=O)O)cc4)CC3)sc2c1)c1cccs1	59 µM	12	> 100 µM	5.1 µM	–	–	–
N=C(Nc1ccc2nc(N)sc2c1)c1cccs1	2.9 µM	18	25 µM	0.2 µM	–	–	–
N=C(Nc1ccc2sc(N)nc2c1)c1cccs1	2.3 µM	13	79 µM	0.2 µM	–	–	–
N=C(Nc1ccc2nc(NCCc3ccccn3)sc2c1)c1cccs1	0.9 µM	1	13 µM	1.3 µM	0.05 µM	3.4 µM	25 µM
CCSC(=N)Nc1ccc2sc(N)nc2c1	–	3	–	–	–	–	–
N=C(Nc1ccc2sc(NC3CCN(Cc4ccc(F)cc4)CC3)nc2c1)c1cccs1	13 µM	16	91 µM	0.8 µM	–	–	–
N=C(Nc1ccc2nc(NC3CCN(Cc4ccccc4)CC3)sc2c1)c1cccs1	6 µM	12	14 µM	0.5 µM	0.09 µM	12.5 µM	36 µM
CCSC(=N)Nc1ccc2nc(N)sc2c1	9.2 µM	7	46 µM	1.4 µM	–	–	–
N=C(Nc1ccc2nc(NC3CCN(CCc4cnc[nH]4)CC3)sc2c1)c1cccs1	–	2	–	–	–	–	–
COc1ccc(CN2CCC(Nc3nc4ccc(NC(=N)c5cccs5)cc4s3)CC2)cc1	–	28	–	–	–	–	–
NC(=Nc1ccc2nc(NC3CCN(CCc4cnc[nH]4)CC3)sc2c1)c1cccs1	0.7 µM	–	6 µM	0.3 µM	4.8 µM	4.6 µM	26 µM
CN1CCCC1CCNc1nc2cc(NC(=N)c3cccs3)ccc2s1 (racemic)	1.6 µM	53	15 µM	0.03 µM	–	–	–
COc1cccc(CN2CCC(Nc3nc4ccc(N=C(N)c5cccs5)cc4s3)CC2)c1	3.8 µM	–	> 100 µM	0.1 µM	6.7 µM	1.3 µM	19 µM
COC(=O)c1ccc(CN2CCC(Nc3nc4ccc(NC(=N)c5cccs5)cc4s3)CC2)cc1	–	18	–	–	–	–	–
N=C(Nc1ccc2sc(NCCN3CCOCC3)nc2c1)c1cccs1	12 µM	9	141 µM	1.3 µM	–	–	–
N=C(Nc1ccc2sc(NC3CCN(Cc4ccccc4)CC3)nc2c1)c1cccs1	–	40	–	–	–	–	–
NC(=Nc1ccc2sc(NC3CCN(Cc4ccccc4)CC3)nc2c1)c1cccs1	16 µM	–	48 µM	0.4 µM	–	–	–
N=C(Nc1ccc2nc(NCCN3CCOCC3)sc2c1)c1cccs1	1.5 µM	–	37 µM	0.2 µM	–	9.1 µM	44 µM

Reference: ChEMBL document CHEMBL1147215, “Novel 2-aminobenzothiazoles as selective neuronal nitric oxide synthase inhibitors” (Bioorg Med Chem Lett, 2007)
